Experimental data published in ChEMBL document CHEMBL3232843, “Novel pyrrolidine diketopiperazines selectively inhibit melanoma cells via induction of late-onset apoptosis” (J Med Chem, 2014).
Active and inactive are the calls of the source. No cut-off for these calls is given here.

Key:
M14 [1] = assay: Cytotoxicity against human M14 cells assessed as cell viability after 4 hrs using bis-AAF-R110 as substrate by ApoTox-Glo triplex assay; type: functional, cell-based
Summary of the method: (§1)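 M14 cells, 1250 per well, in serum-free DMEM, settled 4 h, then given 1:3 serial dilutions. Ionomycin, terfenadine and panobinostat were the controls. Incubated 4, 24, 48 or 72 h at 37 °C. A reagent containing 400 µM GF-AFC (live-cell protease, ex 400/em 505 nm) and 400 µM bis-AAF-R110 (dead-cell protease, ex 485/em 520 nm) was applied for 30 min at 37 °C. Caspase-Glo 3/7 (DEVD) luminescence was then read after 30 min at room temperature.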

M14 [2] = assay: Cytotoxicity against human M14 cells assessed as cell viability after 4 hrs using GF-AFC as substrate by ApoTox-Glo triplex assay; type: functional, cell-based
Summary of the method: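 M14 #5 cells, 1250 per well in serum-free DMEM, pre-incubated 4 h at 37 °C, 5% CO2. Compounds added as 1:3 serial dilutions; incubated 4, 24, 48 and 72 h. Per time point, a reagent containing 400 µM GF-AFC (live-cell protease) and 400 µM bis-AAF-R110 (dead-cell protease) was added for 30 min at 37 °C, then fluorescence was read. Caspase-Glo 3/7 was added next, 30 min at room temperature, then luminescence.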

M14 [3] = assay: Induction of apoptosis human M14 cells assessed as caspase activity after 4 to 24 hrs using DEVD peptide as substrate by ApoTox-Glo triplex assay; type: functional, cell-based; summary of the method: as §1
[4] = Cytotoxicity against CHOK1 cells at 100 uM after 72 hrs by CellTiter-Glo luminescence assay; type: cell-based, Cricetulus griseus; details: chinese hamster, CHO-K1 cells; read-out: INH
Summary of the method: (§2)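 1250 cells per well in serum-free medium (F12 for CHO-K1 and A549, DMEM for M14). Compounds given as 10-point 1:3 serial dilutions from a 300 µM stock, plus a gefitinib control. Incubated 72 h at 37 °C, 5% CO2. CellTiter-Glo added for 15 min at room temperature, then luminescence read. Viability normalized to media-only wells (0%) and 1% DMSO wells (100%). Run in triplicate.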

A549 [5] = assay: Cytotoxicity against human A549 cells at 100 uM after 72 hrs by CellTiter-Glo luminescence assay; type: functional; details: A549, 72 h; summary of the method: as §2
M14 [6] = assay: Cytotoxicity against human M14 cells at 100 uM after 72 hrs by CellTiter-Glo luminescence assay; type: functional; details: M14, 72 h; summary of the method: as §2
M14 [7] = assay: Cytotoxicity against human M14 cells after 72 hrs by CellTiter-Glo luminescence assay; type: functional, cell-based; details: M14, 72 h; summary of the method: as §2
A549 [8] = assay: Cytotoxicity against human A549 cells after 72 hrs by CellTiter-Glo luminescence assay; type: functional, cell-based; details: A549, 72 h; summary of the method: as §2
[9] = Cytotoxicity against CHOK1 cells after 72 hrs by CellTiter-Glo luminescence assay; type: cell-based; details: Cricetulus griseus, CHO-K1, 72 h; summary of the method: as §2
M14 [10] = assay: Induction of apoptosis human M14 cells assessed as caspase activity at 100 uM after 4 hrs using DEVD peptide as substrate by ApoTox-Glo triplex assay; type: functional, cell-based; summary of the method: as §1
M14 [11] = assay: Induction of apoptosis human M14 cells assessed as caspase activity after 24 to 48 hrs using DEVD peptide as substrate by ApoTox-Glo triplex assay; type: functional, cell-based; summary of the method: as §1
M14 [12] = assay: Cytotoxicity against human M14 cells assessed as cell viability after 24 hrs using GF-AFC as substrate by ApoTox-Glo triplex assay; type: functional, cell-based; summary of the method: as §1
M14 [13] = assay: Cytotoxicity against human M14 cells assessed as cell viability at 100 uM after 4 hrs using GF-AFC as substrate by ApoTox-Glo triplex assay; type: functional, cell-based; summary of the method: as §1
M14 [14] = assay: Cytotoxicity against human M14 cells assessed as cell viability at 100 uM after 4 hrs using bis-AAF-R110 as substrate by ApoTox-Glo triplex assay; type: functional, cell-based; summary of the method: as §1

SMILES: CC(C)(C)c1ccc(C(O)CCCN2CCC(C(O)(c3ccccc3)c3ccccc3)CC2)cc1 (stereo unspecified)
- Activity (M14 [1]): Active
- Activity (M14 [2]): Active
- Activity (M14 [3]): Active

SMILES: CCC[C@@H]1CNC(=O)C(=O)N1C[C@@H]1CCCN1C[C@H](Cc1ccc(O)cc1)N1C[C@@H](Cc2ccc(O)cc2)N(CC2CCCC2)C(=O)C1=O
- cytotoxicity at 72 h, 100 µM [4]: 7%
- inhibition at 100 µM (A549 [5]): 5%
- inhibition at 100 µM (M14 [6]): 3%

SMILES: CCC[C@@H]1CNC(=O)C(=O)N1C[C@@H]1CCCN1C[C@@H](Cc1ccc(O)cc1)N1C[C@@H](Cc2ccc(O)cc2)N(CC2CCCC2)C(=O)C1=O
- cytotoxicity at 72 h, 100 µM [4]: 11%
- inhibition at 100 µM (A549 [5]): 14%
- inhibition at 100 µM (M14 [6]): 25%

SMILES: CCC[C@H]1CNC(=O)C(=O)N1C[C@@H]1CCCN1C[C@@H](CC1CCCCC1)N1C[C@H](Cc2ccc(O)cc2)N(CCC23CC4CC(CC(C4)C2)C3)C(=O)C1=O
- IC50 (M14 [7]): > 50 µM
- IC50 (A549 [8]): > 50 µM
- IC50 [9]: > 50 µM

SMILES: CCC[C@@H]1CNC(=O)C(=O)N1C[C@@H]1CCCN1C[C@H](Cc1ccc(O)cc1)N1C[C@@H](Cc2ccc(O)cc2)N(CC(CC)c2ccccc2)C(=O)C1=O (stereo partly specified)
- cytotoxicity at 72 h, 100 µM [4]: 0%

SMILES: CCC[C@@H]1CNC(=O)C(=O)N1C[C@@H]1CCCN1C[C@H](Cc1ccc(O)cc1)N1C[C@H](Cc2ccc(O)cc2)N(CC2CCCC2)C(=O)C1=O
- cytotoxicity at 72 h, 100 µM [4]: 7%
- inhibition at 100 µM (A549 [5]): 0%
- inhibition at 100 µM (M14 [6]): 15%

SMILES: Cc1[nH]c2ccccc2c1CCNCc1ccc(/C=C/C(=O)NO)cc1
- Activity (M14 [10]): inactive
- Activity (M14 [11]): Active
- Activity (M14 [12]): Dose-dependent effect
- Activity (M14 [13]): inactive
- Activity (M14 [14]): inactive
